≈ marks a conversion by molar mass, not a printed value.
Tests used:
[1] = test system: Mycobacterium tuberculosis; test: Antimycobacterial activity against isoniazid/rifampicin-resistant Mycobacterium tuberculosis MTB9160 after 7 days by microplate Alamar blue assay; format: functional; settings: MTB9160, 168 h
Outline: (§1)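 MABA against replicating M. tuberculosis. Cells grown to late log phase (70–100 Klett units) in 7H9 broth with 0.2% glycerol, 0.05% Tween 80 and 10% ADC. They were washed in PBS, filtered (8 µm) and frozen. Twofold compound dilutions received 2×10^5 CFU per well at 37 °C. Tween 80 and Alamar blue were added on day 7, then 16–24 h more. Fluorescence read at 530/590 nm. MIC = lowest concentration giving ≥90% fluorescence reduction versus bacterium-only controls.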

[2] = test system: Mycobacterium tuberculosis; test: Antimycobacterial activity against isoniazid/rifampicin-resistant Mycobacterium tuberculosis MTB11168 after 7 days by microplate Alamar blue assay; format: functional; settings: MTB11168, 168 h; outline: as §1

| SMILES | MIC90 [1] [µM] | MIC90 [2] [µM] |
| --- | --- | --- |
| CO[C@H]1/C=C/O[C@@]2(C)Oc3c(C)c(O)c4c(O)c(c(/C=N/N5CCN(C)CC5)c(O)c4c3C2=O)NC(=O)/C(C)=C\C=C\[C@H](C)[C@H](O)[C@@H](C)[C@@H](O)[C@@H](C)[C@H](OC(C)=O)[C@@H]1C [RIFAMPIN] | > 57 | > 57 |
| Cc1ccc2nc(C)c(C(=O)NCCNc3ccc(C(C)(C)C)cc3)n2c1 | 0.57 (≈ 0.208 µg/mL) | 1.37 (≈ 0.499 µg/mL) |
| COc1ccc(NCCNC(=O)c2c(C)nc3ccc(C)cn23)cc1 | 2.64 (≈ 0.893 µg/mL) | 1.47 (≈ 0.497 µg/mL) |
| NNC(=O)c1ccncc1 [ISONIAZID] | > 291 | > 291 |
| Cc1ccc2nc(C)c(C(=O)NCCOc3ccc(Br)cc3)n2c1 | 0.2 (≈ 0.0777 µg/mL) | < 0.041 |

— ChEMBL document CHEMBL4118065, “Design, synthesis and antimycobacterial activity of novel imidazo[1,2-a]pyridine-3-carboxamide derivatives” (Eur J Med Chem, 2017)
